From ChEMBL document CHEMBL1121700, “Antiinflammatory 5,6-dihydro-11-oxodibenz[b,e]azepine-3-acetic acids” (1981)

How the values were obtained:
Assay type in all cases: functional
Mus musculus [1] = organism: Mus musculus; assay: Analgesic activity relative to aspirin as 1 in 32 mice phenylquinone writhing assay
Method in brief: (§1)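 Male mice, 18–20 g, dosed orally with test agent in aqueous vehicle (0.9% NaCl, 0.5% Na carboxymethylcellulose, 0.4% polysorbate 80, 0.9% benzyl alcohol, 97.3% water) 20 min before intraperitoneal phenylquinone. Writhing observed over the following 10 min. Potency relative to aspirin taken from dose-response plots by analysis of variance.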

Rattus norvegicus = assay: Antiinflammatory activity relative to phenyl butazone as 1 in rat carrageenan paw edema assay
Method in brief: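 Female rats, 80–90 g, six per dose group, at least four dose levels. Test agent given orally 1 h before carrageenan injection into one hind paw, in vehicle of 0.9% NaCl, 0.5% Na carboxymethylcellulose, 0.4% polysorbate 80, 0.9% benzyl alcohol, 97.3% water. Rats killed 4 h after dosing and both hind paws weighed. Potency relative to phenylbutazone from dose-response of % weight increase of treated over untreated paw, by analysis of variance.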

Mus musculus [2] = organism: Mus musculus; assay: Analgesic activity relative to aspirin as 1 in 8 mice phenylquinone writhing assay; method in brief: as §1
Mus musculus [3] = organism: Mus musculus; assay: Analgesic activity relative to aspirin as 1 in 16 mice phenylquinone writhing assay; method in brief: as §1
Mus musculus [4] = organism: Mus musculus; assay: Analgesic activity relative to aspirin as 1 in 24 mice phenylquinone writhing assay; method in brief: as §1

CN1Cc2ccccc2C(=O)c2ccc(CC(=O)O)cc21 gave a Relative activity (Mus musculus [1]) of under 0.2 and a Relative activity (Rattus norvegicus) of 7.
Work on O=C(O)Cc1ccc2c(c1)NCc1ccccc1C2=O yielded a Relative activity (Rattus norvegicus) of 29 and a Relative activity (Mus musculus [2]) of under 0.7.
CCN1Cc2ccccc2C(=O)c2ccc(CC(=O)O)cc21 gave a Relative activity (Rattus norvegicus) of 2.3 and a Relative activity (Mus musculus [3]) of under 0.2.
Compound COc1ccc2c(c1)CN(C)c1cc(CC(=O)O)ccc1C2=O has a Relative activity (Rattus norvegicus) of 6.7 and a Relative activity (Mus musculus [3]) of under 0.5.
With CC(=O)N1Cc2ccccc2C(=O)c2ccc(CC(=O)O)cc21 the Relative activity (Rattus norvegicus) was under 0.3 and the Relative activity (Mus musculus [2]) was under 0.2.
COc1ccc2c(c1)CNc1cc(CC(=O)O)ccc1C2=O gave a Relative activity (Rattus norvegicus) of under 0.1 and a Relative activity (Mus musculus [2]) of under 0.2.
For CC(C(=O)O)c1ccc2c(c1)N(C)Cc1ccccc1C2=O (centres undefined), the Relative activity (Rattus norvegicus) was 11 and the Relative activity (Mus musculus [4]) was 1.
